From PubChem BioAssay
PKD1 inh = blocks activity of human protein kinase D1; 0.056% of 200,000 active; PKD1 kinase fluorescence polarization assay; inhibition, % (test concentration not listed); AID 797; Q15139; in the data active = inhibition above about 50%
m-calpain inh = blocks pig calpain II enzyme activity; purified calpain II, fluorogenic peptide substrate, 30 min; inhibition, % at 16 µM; 0.37% of 220,000 active;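 active = inhibition above about 50%, limit read from the data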
KCC2 mod = modulators of human KCC2 chloride dependent transport. Q9H2X9. KCC2 cells, thallium flux FluoZin-2 fluorescence. B-score of Tl+ flux slope (higher = more flux/activation; lower = inhibition) at 10 µM. 2.2% of 190,000 active;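 active = thallium flux slope and its plate-corrected score both differing from the plate sample mean at a set confidence after two filtering rounds, in either direction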;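 note: slope of fluorescence scaled to starting intensity during 10 to 20 s after thallium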
ROMK primary = modulates human ROMK potassium channel activity | P48048 | Tet-inducible ROMK, thallium flux fluorescence; actives lie on both sides | B-score at 10 µM | 2% of 130,000 active | AID 1918;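 active = signal ratio slope over the read window, or its plate-corrected B-score, at least 3 SD from the plate mean, either direction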;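 note: B-score of the F/F0 ratio slope over 7 to 12 s after thallium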
Arbovirus anti = arbovirus infection inhibition | arbovirus infection cell-based antiviral screen | inhibition, % at 10 µM | 0.37% of 200,000 active; in the data active = inhibition above about 30%
MDM2 E3 inh = Mdm2 E3 ligase (human) inhibition. AID 1230. signal enhancement, % at 5 µM. Q00987. 0.11% of 210,000 active. cell-based MDM2 ubiquitination luciferase reporter, 2 h; 0 = plate control, 100 = twice control, blank-subtracted;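 active = signal enhancement of 30% or more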;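 note: luminescence tracks abundance of the self-degrading MDM2-luciferase fusion protein; higher signal means inhibition of MDM2 E3 ligase activity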
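Material: stable MDM2–luciferase fusion reporter cells / Quantity: 2000 cells/well / Dosing: single 5 µM compound dose, 0.2% final DMSO / Buffer or medium: DMEM / Schedule: 4 h cell settling then 2 h compound exposure, 37 °C / Detection: luminescence with SteadyLite reagent, 15 min at room temperature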
Starred values were filed as active, the others as inactive; x = no result given. The list is not random: actives were taken first. Their share in the collection is about 3.7%.

SMILES | PKD1 inh | m-calpain inh | KCC2 mod | ROMK primary | Arbovirus anti | MDM2 E3 inh
CCN(CC)C(=O)c1ccc(Cn2cc([N+](=O)[O-])cn2)o1 | -8 | -7 | x | x | -6 | -12
O=C(NCCc1nnc2ccc(NCc3ccc(Cl)cc3)nn12)c1ccccc1 | -1 | 57* | -0.017 | 0.026 | 1 | -8
COc1ccc(CN(CCC#N)C(=S)NC(=O)c2ccccc2)cc1 | 9 | 2 | 17* | 0.45 | -22 | -16
O=C(CSCc1ccccc1)N1CCN(Cc2ccc3c(c2)OCO3)CC1 | -2 | -18 | 0.018 | -2.9* | -13 | 2
OC(c1ccccc1)C1CN(Cc2ccccc2)CCC1(O)c1ccccc1 (stereo unspecified) | -1 | 36 | -0.039 | -2 | 33* | -17
COCCNC(=S)Nc1ccccc1[N+](=O)[O-] | 8 | 10 | -0.062 | -0.29 | 2 | -9
Cc1sc2nc(CN3CCOCC3)[nH]c(=S)c2c1C | -4 | -5 | 73* | 8.6* | 18 | -10
N=c1c2c(-c3ccccc3)c(-c3ccccc3)n(Cc3ccco3)c2ncn1Cc1ccccc1 | 5 | -15 | -1.5 | -4.8* | -43 | -6
Cn1nc(C(F)(F)F)c(-c2cccc(C(F)(F)F)c2)c1NC(=O)Nc1ccc(F)cc1 | x | 13 | 0.84 | x | x | -11
C[n+]1nc(Nc2cccc(F)c2)sc1-c1ccc(C(=O)O)cc1 | x | -1 | -0.44 | x | x | 7
COc1ccccc1CNc1cc(CSc2ccc(Cl)cc2)nc(C)n1 | -4 | 13 | x | -1.2 | 17 | 1
COC(=O)c1c(NC(NC(C)=O)C(Cl)(Cl)Cl)sc2c1CCCC2 (stereo unspecified) | 9 | 55* | -0.3 | x | 8 | -15
CCOC(=O)C(C)/C(C)=N\Nc1ccc([N+](=O)[O-])cc1[N+](=O)[O-] (stereo unspecified) | -5 | 52* | -1.3 | x | 7 | -9
Cn1c(-c2c(N)n(-c3ccccc3)c3nc4ccccc4nc23)nc2ccccc21 | -4 | -46 | -0.75 | x | 64* | -22
NC(=O)C1CCN(C(=O)c2ccc3c(=O)n(Cc4ccco4)c(SCC(=O)c4ccccc4)nc3c2)CC1 | 1 | -46 | 0.33 | 0.018 | 8 | -12
O=C(NC1=NCCS1)c1ccc(Cl)c(S(=O)(=O)N2CCCC2)c1 | -5 | -26 | 0.25 | -0.85 | 32* | -1
CC(=O)NS(=O)(=O)c1ccc(NC(=O)CSc2ccc(C)cc2)cc1 | 2 | -23 | 0.21 | 0.51 | 4 | 3
Cc1ccc(NC(=O)C(C)NC(=O)OCc2ccccc2)cc1C (stereo unspecified) | x | 10 | 0.2 | x | x | -10
c1ccc(CCn2nnnc2C(c2cccs2)N2CCN(Cc3ccc4c(c3)OCO4)CC2)cc1 (stereo unspecified) | -3 | 17 | -0.28 | -3.1* | 9 | -8
C/C(=N\NC(=O)C1(C)CC1(Br)Br)c1ccc(NC(=O)C2CCC2)cc1 (stereo unspecified) | 4 | -5 | -1.2 | 0.23 | -15 | -12
CC(=O)Nc1c(C)ccc(S(N)(=O)=O)c1C | -7 | -17 | x | x | -8 | -3
COc1ccc(Nc2c(-c3ccc(C)cc3)nc3cnccn23)cc1 | 3 | 75* | 0.59 | -3 | 9 | -11
COc1ccccc1NCC(=O)n1nc(C)cc1C | 3 | 0 | 1.4 | x | 3 | 3
CCN(CC)S(=O)(=O)c1ccc(N2CCCCC2)c(C(=O)Nc2ccccc2N2CCOCC2)c1 | -10 | 30 | -0.52 | -3.6* | -4 | -17
Cc1ccc(-c2csc(/C=C3\SC(C)C(=O)N3CC(=O)Nc3ccccc3F)n2)cc1 (stereo unspecified) | x | 67* | -0.023 | x | x | x
O=C(NCCc1c[nH]c2ccccc12)C1CCC(Cn2c(=S)[nH]c3ccccc3c2=O)CC1 (stereo unspecified) | -8 | -219 | 0.64 | x | 4 | -12
CC(=O)Nc1ccc(S(=O)(=O)NCc2csc(-c3cccnc3)n2)cc1 | 2 | 12 | 3.2* | 0.16 | 16 | -1
Cc1c(C(=O)O)c(=S)sn1CCOc1ccccc1 | -7 | 13 | -2.5* | 1.6 | -3 | 11
COCCCNc1nc2ccccc2nc1NS(=O)(=O)c1ccc(C)cc1C | x | -32 | -0.52 | x | x | -13
COc1ccc(NC(=O)CN(C)CC(=O)Nc2ccc3c(c2)CCC3)cc1 | 0 | 29 | 0.019 | 0.064 | 3 | -20
